In ChEMBL document CHEMBL3870358, “Covalent Guanosine Mimetic Inhibitors of G12C KRAS” (ACS Med Chem Lett, 2017):

Key:
[1] = system: GTPase KRas (Homo sapiens), P01116 [G12C]; assay: Binding affinity to GMP-stabilized FLAG-tagged KRAS G12C mutant (unknown origin) assessed as inactivation constant using desthiobiotin-GTP probe by alphascreen assay
How it was run: (§1)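 Nucleotide-free purified KRAS G12C, stabilized with excess GMP, incubated with compound. Remaining enzyme then labeled by a GTP-desthiobiotin acyl phosphate probe that reacts with Lys16, and detected with AlphaScreen reagents. Reaction rates were plotted against compound concentration and fit to kobs = kinact[I]/(Ki + [I]) to estimate kinact and Ki.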

[2] = system: GTPase KRas (Homo sapiens), P01116 [G12C]; assay: Binding affinity to GMP-stabilized FLAG-tagged KRAS G12C mutant (unknown origin) assessed as ratio of Kinact to Ki using desthiobiotin-GTP probe by alphascreen assay; how it was run: as §1
GTPase KRas = GTPase KRas (Homo sapiens, UniProt P01116, G12C); assay: Binding affinity to GMP-stabilized FLAG-tagged KRAS G12C mutant (unknown origin) using desthiobiotin-GTP probe by alphascreen assay
Sequence of GTPase KRas (P01116 whole entry G12C): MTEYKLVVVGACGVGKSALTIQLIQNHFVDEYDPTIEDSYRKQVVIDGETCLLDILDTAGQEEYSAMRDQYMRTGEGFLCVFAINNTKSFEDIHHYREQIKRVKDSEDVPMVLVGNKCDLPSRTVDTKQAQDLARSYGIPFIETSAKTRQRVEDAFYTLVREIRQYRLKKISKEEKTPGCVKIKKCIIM
How it was run: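 Nucleotide-free recombinant KRAS G12C purified and stabilised with excess GMP, incubated with compound, then probed with GTP-desthiobiotin acyl phosphate probe (reacts with Lys16). Desthiobiotinylated protein detected by AlphaScreen (ActivAlpha). Observed reaction rates plotted against compound concentration and fit to kobs = kinact[I]/(Ki + [I]) to extract kinact and Ki.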

[3] = system: GTPase KRas (Homo sapiens), P01116 [G12C]; assay: Binding affinity to recombinant GDP-loaded KRAS G12C mutant (unknown origin) assessed as half life at 115 uM by CPM-probe based fluorescence assay
How it was run: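 Chemosensor competition assay. Purified recombinant GDP-loaded KRAS G12C incubated with compound, then probed at several time points with a probe detecting free unreacted Cys12 thiol. Read-out combines GDP displacement kinetics with covalent inactivation.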

[4] = Binding affinity to Mg2+ ion assessed as compound concentration required to reach Mg2+ dependent shift plateau by 31P NMR analysis
[5] = Binding affinity to Mg2+ ion assessed as compound concentration required to show half maximal Mg2+ dependent shift by 31P NMR analysis

Sequence of GTPase KRas (Homo sapiens), P01116 [G12C] (P01116 whole entry G12C): as above

| Activity [4] | Activity [5] | SMILES | Kinact [1] | Ratio [2] | Ki (GTPase KRas) | T1/2 [3] |
| --- | --- | --- | --- | --- | --- | --- |
|  |  | Nc1nc2c(ncn2[C@@H]2O[C@H](COP(=O)(O)CP(=O)(O)OCCCNC(=O)CCl)[C@@H](O)[C@H]2O)c(=O)[nH]1 | 0.07 min⁻¹ | 0.2 min⁻¹ µM⁻¹ | 0.374 µM | 2.5 h |
|  |  | Nc1nc2c(ncn2[C@@H]2O[C@H](COP(=O)(O)CP(=O)(O)OC3CCN(C(=O)CCl)C3)[C@@H](O)[C@H]2O)c(=O)[nH]1 (stereo not given in full) | 2.2 min⁻¹ | 2.4 min⁻¹ µM⁻¹ | 0.92 µM | 1.1 h |
| 2 equiv | 0.5 equiv | Nc1nc2c(ncn2[C@@H]2O[C@H](COP(=O)(O)OP(=O)(O)OP(=O)(O)O)[C@@H](O)[C@H]2O)c(=O)[nH]1 |  |  |  |  |
|  |  | Nc1nc2c(ncn2[C@@H]2O[C@H](COP(=O)(O)C(F)P(=O)(O)OCCNC(=O)CCl)[C@@H](O)[C@H]2O)c(=O)[nH]1 (mixture of isomers) | 0.21 min⁻¹ | 0.03 min⁻¹ µM⁻¹ | 8 µM | 6.6 h |
|  |  | Nc1nc2c(ncn2[C@@H]2O[C@H](COP(=O)(O)CP(=O)(O)O[C@@H]3CC[C@@H](NC(=O)CCl)C3)[C@@H](O)[C@H]2O)c(=O)[nH]1 (mixture of isomers) | 2.3 min⁻¹ | 0.06 min⁻¹ µM⁻¹ | 36 µM | 64 h |
|  |  | Nc1nc2c(ncn2[C@@H]2O[C@H](COP(=O)(O)CS(=O)(=O)NCCNC(=O)CCl)[C@@H](O)[C@H]2O)c(=O)[nH]1 | 0.33 min⁻¹ | 0.2 min⁻¹ µM⁻¹ | 1.6 µM | 2.3 h |
|  |  | Nc1nc2c(ncn2[C@@H]2O[C@H](COP(=O)(O)CP(=O)(O)OC3CCCN(C(=O)CCl)C3)[C@@H](O)[C@H]2O)c(=O)[nH]1 (mixture of isomers) | 0.55 min⁻¹ | 0.16 min⁻¹ µM⁻¹ | 3.5 µM | 12 h |
|  |  | Nc1nc2c(ncn2[C@@H]2O[C@H](COP(=O)(O)C(F)(F)P(=O)(O)OCCNC(=O)CCl)[C@@H](O)[C@H]2O)c(=O)[nH]1 | 0.365 min⁻¹ | 0.9 min⁻¹ µM⁻¹ | 0.38 µM | 4.2 h |
|  |  | C=CC(=O)NCCOP(=O)(O)OP(=O)(O)OC[C@H]1O[C@@H](n2cnc3c(=O)[nH]c(N)nc32)[C@H](O)[C@@H]1O | 2.12 min⁻¹ | 7.6 min⁻¹ µM⁻¹ | 0.28 µM | 0.6 h |
|  |  | COC(=O)/C=C/CCCOP(=O)(O)CP(=O)(O)OC[C@H]1O[C@@H](n2cnc3c(=O)[nH]c(N)nc32)[C@H](O)[C@@H]1O |  |  | > 20 µM | 120 h |
|  |  | Nc1nc2c(ncn2[C@@H]2O[C@H](COP(=O)(O)CP(=O)(O)O[C@@H]3CC[C@H](NC(=O)CCl)C3)[C@@H](O)[C@H]2O)c(=O)[nH]1 (mixture of isomers) | 1 min⁻¹ | 0.02 min⁻¹ µM⁻¹ | 50 µM | 42 h |
|  |  | Nc1nc2c(ncn2[C@@H]2O[C@H](COP(=O)(O)OP(=O)(O)OCCNC(=O)CCl)[C@@H](O)[C@H]2O)c(=O)[nH]1 | 0.86 min⁻¹ | 95 min⁻¹ µM⁻¹ | 0.009 µM | 0.68 h |
|  |  | Nc1nc2c(ncn2[C@@H]2O[C@H](COC(=O)CP(=O)(O)OCCNC(=O)CCl)[C@@H](O)[C@H]2O)c(=O)[nH]1 | 0.053 min⁻¹ | 0.02 min⁻¹ µM⁻¹ | 2.2 µM | 47 h |
|  |  | Nc1nc2c(ncn2[C@@H]2O[C@H](CNc3c(NCCCNC(=O)CCl)c(=O)c3=O)[C@@H](O)[C@H]2O)c(=O)[nH]1 |  |  | > 25 µM | 13 h |
|  |  | CC(C)(CNC(=O)CCl)COP(=O)(O)CP(=O)(O)OC[C@H]1O[C@@H](n2cnc3c(=O)[nH]c(N)nc32)[C@H](O)[C@@H]1O | 0.14 min⁻¹ | 0.028 min⁻¹ µM⁻¹ | 5 µM | 20 h |
|  |  | Nc1nc2c(ncn2[C@@H]2O[C@H](COS(=O)(=O)NC(=O)OCCNC(=O)CCl)[C@@H](O)[C@H]2O)c(=O)[nH]1 | 0.24 min⁻¹ | 0.05 min⁻¹ µM⁻¹ | 5 µM | 9.5 h |
|  |  | Nc1nc2c(ncn2[C@@H]2O[C@H](COC(=O)CS(=O)(=O)NCCNC(=O)CCl)[C@@H](O)[C@H]2O)c(=O)[nH]1 |  |  | > 10 µM | 24 h |
|  |  | Nc1nc2c(ncn2[C@@H]2O[C@H](COP(=O)(O)CP(=O)(O)OCCNC(=O)CCl)[C@@H](O)[C@H]2O)c(=O)[nH]1 | 0.06 min⁻¹ | 0.02 min⁻¹ µM⁻¹ | 2.7 µM | 2.1 h |
|  |  | Nc1nc2c(ncn2[C@@H]2O[C@H](COP(=O)(O)CC(=O)OCCNC(=O)CCl)[C@@H](O)[C@H]2O)c(=O)[nH]1 | 0.055 min⁻¹ | 0.003 min⁻¹ µM⁻¹ | 15.2 µM | 84 h |
| 2 equiv | 0.5 equiv | Nc1nc2c(ncn2[C@@H]2O[C@H](COP(=O)(O)OP(=O)(O)O)[C@@H](O)[C@H]2O)c(=O)[nH]1 |  |  |  |  |

| SMILES | Activity [4] | Activity [5] | Kinact [1] | Ratio [2] | Ki (GTPase KRas) | T1/2 [3] |
| --- | --- | --- | --- | --- | --- | --- |
| Nc1nc2c(ncn2[C@@H]2O[C@H](COP(=O)(O)C(F)(F)P(=O)(O)OCCCNC(=O)CCl)[C@@H](O)[C@H]2O)c(=O)[nH]1 |  | < 20 equiv | 0.3 min⁻¹ | 0.8 min⁻¹ µM⁻¹ | 0.382 µM | 1.06 h |
